A short description of experiment [1]: reducers of endogenous Her2 protein level, primary screen, SKBR3 breast tumor cells, AlphaScreen, ATP viability (AID 461;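 active = Her2 level under about 52% in both replicate screens, with viability over 70% of control, limit read from the data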;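 as to Her2 level: lower value means less Her2 protein in the cells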;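 as to viability: percent of carrier control wells set as 100% viability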). The conditions noted are these: 18-24 h, measured here: SKBR3 viability, ATP luminescence, at 10 µM.
Experiment [2] addresses Receptor tyrosine-protein kinase erbB-2 (Homo sapiens) (UniProt P04626). Described as above. The following applies: 18-24 h, at 10 µM, stronger effect = lower value.
The nature of experiment [3]: SK-BR-3 cell growth inhibitors, pilot screen, 24 h, human (AID 572;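 active = viability at or below 10% of carrier control in both of two separate runs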;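 also: compound exposure lasted between 18 and 24 h rather than exactly 24 h; 100% = carrier-treated control wells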). The conditions noted are these: SK-BR-3 viability, CellTiter-Glo luminescence, at 10 µM, stronger effect = lower value.
Experiment [4] in a line: HUVEC growth inhibition – cell-based, human, primary screen (AID 575;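 active = viability at or below 30% in both replicate assays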;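 also: 100% = median of untreated cell wells with 0.1% DMSO on each plate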). The following applies: HUVEC proliferation, CellTiter-Glo luminescence, 72 h; at 10 µM; stronger effect = lower value. The method, boiled down: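 Timing: 72 h treatment at 37 °C; material: HUVEC primary cells; technique: CellTiter-Glo luminescence measuring cellular ATP; controls: vehicle and MePR control wells; measure: percent of median DMSO-control luminescence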

Experiment [5] in a line: growth inhibitors of H69AR lung tumor, primary screen, human, duplicate replicates (AID 580;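 active = viability at or under a set limit in both replicates, limit being median viability minus 3 SD, cut at about 48% in these data, passing the limit was not always enough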;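 also: 100% = mean luminescence of untreated wells and 0% = no signal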). The conditions noted are these: H69AR lung tumor cells viability, ATP luminescence, 72 h; at 10 µM; stronger effect = lower value.
A short description of experiment [6]: reversal of MRP1-mediated doxorubicin resistance, pilot screen, H69AR cells, doxorubicin co-treatment (AID 601). The following applies: CellTiter-Glo, 72 h, at 10 µM; for differential viability (reversal): stronger effect = higher value.
Experiment [7] is described as follows: 384-well plate pilot, post-Golgi transport modulator project, inhibition of yeast transport mutant growth (AID 636; in the data active = inhibition above about 31%). The conditions noted are these: absorbance 615 nm, about 18 h, stronger effect = higher value.
A short description of experiment [8]: growth suppression of yeast trafficking mutant, preliminary HTS, modulators of trafficking downstream of Golgi apparatus project, 1536-format plate, OD 615 nm (AID 637; in the data active = inhibition above about 30%). The following applies: yeast transport mutant growth, absorbance 615 nm, 18 h; stronger effect = higher value.
[9] abbreviates: H69AR cells + 2 uM doxorubicin, measured here: viability with 2 uM doxorubicin, stronger effect = lower value.
[10] abbreviates: H69AR cells, compound alone cytotoxicity.

The source made the active and inactive calls.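 The calls were made as follows, unless noted: active = viability loss from added drug above about 55%, and viability with drug at most 40%, in both replicates (limit read from the data, passing the limit was not always enough); inconclusive = both conditions met in only one replicate; inactive = neither replicate meets both conditions.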

Receptor tyrosine-protein kinase erbB-2 (Homo sapiens), sequence (P04626 whole entry, looked up): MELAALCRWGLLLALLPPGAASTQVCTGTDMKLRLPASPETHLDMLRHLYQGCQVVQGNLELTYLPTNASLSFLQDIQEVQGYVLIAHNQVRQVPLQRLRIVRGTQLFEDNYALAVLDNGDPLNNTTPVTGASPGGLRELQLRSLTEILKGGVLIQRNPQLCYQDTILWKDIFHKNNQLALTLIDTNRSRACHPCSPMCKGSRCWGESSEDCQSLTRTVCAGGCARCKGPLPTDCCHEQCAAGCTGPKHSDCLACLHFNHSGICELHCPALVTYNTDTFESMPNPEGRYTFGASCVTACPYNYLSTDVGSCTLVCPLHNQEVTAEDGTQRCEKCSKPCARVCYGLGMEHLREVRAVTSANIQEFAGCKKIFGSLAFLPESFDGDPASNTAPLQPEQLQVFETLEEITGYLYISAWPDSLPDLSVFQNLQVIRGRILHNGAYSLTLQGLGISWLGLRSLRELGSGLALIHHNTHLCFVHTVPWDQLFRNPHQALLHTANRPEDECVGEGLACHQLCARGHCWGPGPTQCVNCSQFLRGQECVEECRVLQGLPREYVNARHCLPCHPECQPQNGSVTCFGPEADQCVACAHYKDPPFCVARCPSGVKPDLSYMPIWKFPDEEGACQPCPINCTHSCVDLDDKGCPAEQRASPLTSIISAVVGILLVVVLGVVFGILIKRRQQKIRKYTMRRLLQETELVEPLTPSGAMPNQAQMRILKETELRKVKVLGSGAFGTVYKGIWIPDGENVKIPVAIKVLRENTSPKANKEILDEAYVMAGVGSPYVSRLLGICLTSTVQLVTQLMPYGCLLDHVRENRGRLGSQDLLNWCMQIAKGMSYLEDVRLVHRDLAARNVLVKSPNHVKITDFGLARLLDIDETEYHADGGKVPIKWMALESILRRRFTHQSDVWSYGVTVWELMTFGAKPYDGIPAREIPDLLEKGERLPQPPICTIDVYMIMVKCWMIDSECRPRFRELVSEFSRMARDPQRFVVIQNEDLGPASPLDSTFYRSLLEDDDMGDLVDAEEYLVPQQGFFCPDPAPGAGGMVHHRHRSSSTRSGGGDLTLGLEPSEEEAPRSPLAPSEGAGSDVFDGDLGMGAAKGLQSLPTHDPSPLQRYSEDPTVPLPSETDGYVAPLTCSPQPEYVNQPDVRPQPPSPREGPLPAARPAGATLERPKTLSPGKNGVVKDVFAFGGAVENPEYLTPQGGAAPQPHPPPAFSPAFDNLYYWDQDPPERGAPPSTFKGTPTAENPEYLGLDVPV

As for `Cc1nc2ccccc2n1CCC(=O)Nc1cccc(F)c1`, the viability in experiment [1] was 88%; in experiment [3], 88% (inactive); in experiment [4] it was 93.6% (inactive); in experiment [5], 79.9% (inactive); in experiment [6] (setting [9]), 90%; in experiment [6] (setting [10]) it was 79.9%. Besides, the Her2 level in experiment [2] was 90% (inactive). Further, the differential viability (reversal) in experiment [6] (H69AR cells + 2 uM doxorubicin) was -10.1% (inactive). Besides, the inhibition in experiment [7] was 0.38% (inactive); in experiment [8], -5.33% (inactive).
As to `Cc1cccc(NC2SC(=O)N(c3ccccc3)C2=O)c1` (stereo not given), the viability was 100% in experiment [1]; 100% (inactive) in experiment [3]; 88.9% (inactive) in experiment [4]; 87.6% (inactive) in experiment [5]; 97.9% in experiment [6] (setting [9]); 87.6% in experiment [6] (setting [10]). The Her2 level in experiment [2] is 81% (inactive). For the same compound, the differential viability (reversal) in experiment [6] (H69AR cells + 2 uM doxorubicin) was -10.4% (inactive). In addition, the inhibition in experiment [7] was -3.25% (inactive); in experiment [8], -5.5% (inactive).
Turning to `CC(C)[C@H](NC(=O)OC(C)(C)C)c1nnc(SCc2cccc(F)c2)o1`, the viability in experiment [1] is 90%; in experiment [3], 90% (inactive); in experiment [4], 107% (inactive); in experiment [5], 96.4% (inactive); in experiment [6] (setting [9]), 97.5%; in experiment [6] (setting [10]) it was 96.4%. Also, in experiment [2], the Her2 level is 120% (inactive). In experiment [6] (H69AR cells + 2 uM doxorubicin), the differential viability (reversal) was -1.12% (inactive). Moreover, the inhibition in experiment [7] is 0.13% (inactive); in experiment [8], 0% (inactive).
Take `COc1ccc2cc(C(=O)NCc3ccco3)c(=Nc3ccc(C(=O)O)cc3)oc2c1`: the viability in experiment [1] was 68%; in experiment [3] it was 68% (inactive); in experiment [4] it was 77.4% (inactive); in experiment [5] it was 55% (inactive); in experiment [6] (setting [9]) it was 69.1%; in experiment [6] (setting [10]), 55%. The Her2 level in experiment [2] is 83% (inactive). For the same compound, in experiment [6] (H69AR cells + 2 uM doxorubicin), the differential viability (reversal) is -14.1% (inactive). Further, the figures for the inhibition in experiment [7] and in experiment [8] were -5% (inactive) and -1% (inactive), respectively.
As to `O=C(O)C1CCCN1S(=O)(=O)c1ccc2ccccc2c1` (stereo not given), the viability in experiment [1] is 106%; in experiment [3] it was 106% (inactive); in experiment [4] it was 101% (inactive); in experiment [5], 95.6% (inactive); in experiment [6] (setting [9]), 108%; in experiment [6] (setting [10]), 95.6%. In addition, the Her2 level in experiment [2] is 110% (inactive). Also, in experiment [6] (H69AR cells + 2 uM doxorubicin), the differential viability (reversal) was -12% (inactive). Further, the inhibition in experiment [7] is 0.27% (inactive); in experiment [8], 9.51% (inactive).
On to `CC(=O)Nc1ccc2c(c1)nc(CCNC(=O)c1ccccc1)n2C`, for which the viability in experiment [1] is 90.5%; in experiment [3] it was 90.5% (inactive); in experiment [4], 110% (inactive); in experiment [5], 102% (inactive); in experiment [6] (setting [9]), 85.7%; in experiment [6] (setting [10]), 102%. In experiment [2], the Her2 level was 89% (inactive). Moreover, in experiment [6] (H69AR cells + 2 uM doxorubicin), the differential viability (reversal) is 15.8% (inactive). Moreover, the inhibition in experiment [7] was -8.36% (inactive); in experiment [8] it was -1.43% (inactive).
As to `COc1ccccc1Nc1nc(N)nc(CN2CCN(c3ccccc3F)CC2)n1`, the viability in experiment [1] was 96%; in experiment [3], 96% (inactive); in experiment [4], 98.9% (inactive); in experiment [5] it was 81.3% (inactive); in experiment [6] (setting [9]), 90%; in experiment [6] (setting [10]) it was 81.3%. Moreover, the Her2 level in experiment [2] was 120% (inactive). For the same compound, the differential viability (reversal) in experiment [6] (H69AR cells + 2 uM doxorubicin) was -8.69% (inactive). The inhibition in experiment [7] was 1.71% (inactive); in experiment [8] it was 11.5% (inactive).
For the compound `COc1ccc(CCNC(=O)C2CCN(S(=O)(=O)c3cc(OC)ccc3OC)CC2)cc1`, the viability is 93% in experiment [1]; 93% (inactive) in experiment [3]; 114% (inactive) in experiment [4]; 103% (inactive) in experiment [5]; 96.8% in experiment [6] (setting [9]); 103% in experiment [6] (setting [10]). In experiment [2], the Her2 level is 95% (inactive). Moreover, in experiment [6] (H69AR cells + 2 uM doxorubicin), the differential viability (reversal) was 5.9% (inactive). The inhibition in experiment [7] is -7.97% (inactive); in experiment [8] it was 4.59% (inactive).
On to `Cc1nc(C)c(C(=O)Nc2ccc(C)c(F)c2)o1`, for which the viability in experiment [1] was 92%; in experiment [3], 92% (inactive); in experiment [4] it was 117% (inactive); in experiment [5], 94.8% (inactive); in experiment [6] (setting [9]), 79.3%; in experiment [6] (setting [10]) it was 94.8%. Also, in experiment [2], the Her2 level was 80% (inactive). For the same compound, the differential viability (reversal) in experiment [6] (H69AR cells + 2 uM doxorubicin) was 15.5% (inactive). The inhibition in experiment [7] was -5.54% (inactive); in experiment [8], 1% (inactive).
With `CCOc1ccc(CNC(=O)C2CCCN(S(C)(=O)=O)C2)cc1OC` (stereo not given), the viability in experiment [1] was 77%; in experiment [3], 77% (inactive); in experiment [4], 102% (inactive); in experiment [5], 98.8% (inactive); in experiment [6] (setting [9]), 90.9%; in experiment [6] (setting [10]), 98.8%. In experiment [2], the Her2 level is 133% (inactive). In addition, in experiment [6] (H69AR cells + 2 uM doxorubicin), the differential viability (reversal) was 7.88% (inactive). Moreover, the inhibition is -1.67% (inactive) in experiment [7] and 0.17% (inactive) in experiment [8].
Consider `Cc1nc2ccccn2c1/C(O)=C1\C(=O)C(=O)N(CCN2CCOCC2)C1c1cccs1` (stereo not given), for which the viability in experiment [1] was 94.5%; in experiment [3] it was 94.5% (inactive); in experiment [4], 108% (inactive); in experiment [5], 98.7% (inactive); in experiment [6] (setting [9]) it was 94.6%; in experiment [6] (setting [10]) it was 98.7%. In addition, in experiment [2], the Her2 level was 90.5% (inactive). Moreover, in experiment [6] (H69AR cells + 2 uM doxorubicin), the differential viability (reversal) was 4.16% (inactive). In addition, the inhibition in experiment [7] was -8.78% (inactive); in experiment [8] it was 0.67% (inactive).
Take `O=S(=O)(CCOc1ccccc1)c1nc2ccccc2[nH]1`: the viability is 104% in experiment [1]; 104% (inactive) in experiment [3]; 54.7% (inactive) in experiment [4]; 1.98% (active) in experiment [5]; 1.77% in experiment [6] (setting [9]); 1.98% in experiment [6] (setting [10]). For the same compound, the Her2 level in experiment [2] is 18.5% (active). In addition, in experiment [6] (H69AR cells + 2 uM doxorubicin), the differential viability (reversal) was 0.22% (inactive). Moreover, the inhibition was -3.95% (inactive) in experiment [7] and 3.11% (inactive) in experiment [8].
`CCN(Cc1nc2ccccc2c(=O)[nH]1)Cc1nc2cc(OC)c(OC)cc2c(=O)[nH]1`: the viability is 88.5% in experiment [1]; 88.5% (inactive) in experiment [3]; 99.5% (inactive) in experiment [4]; 89.8% (inactive) in experiment [5]; 92.1% in experiment [6] (setting [9]); 89.8% in experiment [6] (setting [10]). For the same compound, in experiment [2], the Her2 level was 114% (inactive). For the same compound, the differential viability (reversal) in experiment [6] (H69AR cells + 2 uM doxorubicin) is -2.33% (inactive). For the same compound, the inhibition is 0.54% (inactive) in experiment [7] and 9.83% (inactive) in experiment [8].
For the compound `Cc1ccccc1C(=O)Nc1c(C(=O)N2CCCC2)cnn1-c1ccccc1`, the viability was 112% in experiment [1]; 112% (inactive) in experiment [3]; 106% (inactive) in experiment [4]; 91.9% (inactive) in experiment [5]; 82% in experiment [6] (setting [9]); 91.9% in experiment [6] (setting [10]). In experiment [2], the Her2 level is 79% (inactive). In addition, the differential viability (reversal) in experiment [6] (H69AR cells + 2 uM doxorubicin) was 9.86% (inactive). Further, the inhibition in experiment [7] is -7.7% (inactive); in experiment [8], -0.63% (inactive).

The record behind these values is PubChem BioAssay.
